Results of several laboratories.
Compare with care: the assays were run in different laboratories.

With `O=C1CCCCC1C1C2C=CC=CC1/C(=C/c1ccccc1)C2` (stereo not shown) the IC50 was 0.082 µM (Jurkat; cell growth or viability, flow cytometry).
`CC(C)C[C@H](NC(=O)[C@H](Cc1ccccc1)NC(=O)c1cnccn1)B(O)O` has an IC50 of 0.011 µM (LOU-NH91; cell growth or viability, ATP luminescence).
The IC50 of `O=C(O)/C=C/c1ccc(O)c(O)c1` is reported as 5.1 µM (PaCa-2; cell growth or viability, MTT).
`C[C@@H](Oc1cc(-c2cnn(C3CCNCC3)c2)cnc1N)c1c(Cl)ccc(F)c1Cl` has an IC50 of 0.58 µM (Rh4; cell growth or viability; 72 h).
`CC(C)(C)OC(=O)NCCOc1cc(NC(=O)c2cnccn2)c2ncccc2c1` gave an IC50 of < 1 µM (MIA PaCa-2; cell growth or viability, MTT; 72 h).
For `Cn1cc(C(c2cccc(/C=C/C(=O)O)c2)c2cn(C)c3ccccc23)c2ccccc21`, the IC50 was > 20 µM (LNCaP; cell growth or viability, MTT; 48 h).
With `O=c1c(O[C@@H]2O[C@H](CO)[C@H](O)[C@H](O)[C@H]2O)c(-c2ccc(O)c(O)c2)oc2cc(O)cc(O)c12` the IC50 was 136 µM (SW780; cell growth or viability, ATP luminescence; 72 h).
For `CCN(CC)CCCCNc1ncc2cc(-c3cc(OC)cc(OC)c3)c(NC(=O)NC(C)(C)C)nc2n1`, the IC50 was 0.05 µM (SW780; cell growth or viability, MTT; 5 days).
`COc1cc(-c2oc3cc(O)cc(O)c3c(=O)c2O)ccc1O` gave an IC50 of 12.5 µM (SW780; cell growth or viability, ATP luminescence; 72 h).
For `CC(C)(C)SCCCC1=CC2C=CC=CC1C2C1CCCCC1=O` (stereo not shown), the IC50 was 0.057 µM (Jurkat; cell growth or viability, flow cytometry).
The IC50 of `O=C(O)C(c1c[nH]c2ccccc12)c1c[nH]c2ccccc12` is reported as > 100 µM (LNCaP; cell growth or viability, MTT; 48 h).
With `CCOc1cc(OCC)cc(C(=O)O[C@@H]2CN3Cc4c(cc5c(c4OC)OCO5)[C@@]24C=C[C@H](OC)C[C@@H]34)c1` the IC50 was 7.6 µM (MOLT-4; cell growth or viability, WST-1).
The IC50 of `COc1cc2nccc(Oc3ccc(NC(=O)C4(C(=O)Nc5ccc(F)cc5)CC4)cc3)c2cc1OC` is reported as 3.09 µM (Rh4; cell growth or viability; 72 h).
The IC50 of `O=c1c(O)c(-c2ccc(O)c(O)c2)oc2cc(O)cc(O)c12` is reported as 43.4 µM (SW780; cell growth or viability, ATP luminescence; 72 h).
For `FC(F)(F)c1ccc(C(c2c[nH]c3ccccc23)c2c[nH]c3ccccc23)cc1`, the IC50 was 13 µM (LNCaP; cell growth or viability, MTT; 48 h).
For `CC(=O)c1ccc(N=Nc2c(C(=O)O)cc(O)c(O)c2O)cc1`, the IC50 was 12 µM (PaCa-2; cell growth or viability, MTT).
With `COc1cccc(C(=O)O[C@@H]2CN3Cc4c(cc5c(c4OC)OCO5)[C@@]24C=C[C@H](OC)C[C@@H]34)c1` the IC50 was > 10 µM (MOLT-4; cell growth or viability, WST-1).
The IC50 of `Oc1ccc(C(c2c[nH]c3ccccc23)c2c[nH]c3ccccc23)cc1` is reported as > 100 µM (LNCaP; cell growth or viability, MTT; 48 h).
`COc1cc(Nc2nccc(-c3cnn4nc(OC)ccc34)n2)cc(C(F)(F)F)c1` has an IC50 of 0.5 µM (COV434; cell growth or viability, ATP luminescence).
`COc1ccc(C(=O)O[C@@H]2CN3Cc4c(cc5c(c4OC)OCO5)[C@@]24C=C[C@H](OC)C[C@@H]34)cc1OC` gave an IC50 of 7.4 µM (MOLT-4; cell growth or viability, WST-1).
With `COc1cc2c(Oc3ccc(NC(=O)C4(C(=O)Nc5ccc(F)cc5)CC4)cc3F)ccnc2cc1OCCCN1CCOCC1` the IC50 was 0.22 µM (Rh4; cell growth or viability; 72 h).
`O=C(O)c1cc(O)c(O)c(O)c1` has an IC50 of 17.5 µM (PaCa-2; cell growth or viability, MTT).
For `COc1cc(Nc2nc(C#N)cc3c(-c4ccccc4)n[nH]c23)cc(OC)c1OC`, the IC50 was 3 µM (MIA PaCa-2; cell growth or viability, MTS; 48 h).
With `COC(=O)CCC1=CC2C=CC=CC1C2C1CCCCC1=O` (stereo not shown) the IC50 was 0.159 µM (Jurkat; cell growth or viability, flow cytometry).
With `CC(=O)c1ccc(/N=N/c2cc(/C=C/C(=O)O)ccc2O)cc1` the IC50 was > 50 µM (PaCa-2; cell growth or viability, MTT).
For `C[C@H](Nc1ncnc2nc[nH]c12)c1cc2cccc(Cl)c2c(=O)n1-c1ccccc1`, the IC50 was 0.0019 µM (CD4+ T; IL-2 release, inhibitor).
With `CC/C(=C(\c1ccc(O)cc1)c1ccc(OCCN(C)C)cc1)c1ccccc1` the IC50 was 2.16 µM (T47D; cell growth or viability; 5 days).
`OC[C@H]1O[C@@H](Oc2cc3c(O)cc(O)cc3[o+]c2-c2ccc(O)c(O)c2)[C@H](O)[C@@H](O)[C@H]1O` has an IC50 of 84.5 µM (SW780; cell growth or viability, ATP luminescence; 72 h).
With `CC[C@@]1(O)C(=O)OCc2c1cc1n(c2=O)Cc2cc3ccccc3nc2-1` the IC50 was 0.004 µM (RPMI 8402; cell growth or viability, MTT; 96 h).
The IC50 of `COc1ccc(-c2nc(OCc3cn(CC(=O)Nc4cccc(OC)c4)nn3)c3ccccc3n2)cc1` is reported as 82.7 µM (WRL68; cell growth or viability, MTT; 72 h).
With `NCc1cc2c(-c3ccccc3)n[nH]c2c(Nc2ccccc2)n1` the IC50 was 2.3 µM (MIA PaCa-2; cell growth or viability, MTS; 48 h).
